High-throughput results deposited in PubChem by several laboratories.
HSF1 inh – HSF1 inhibition; NIH3T3-HGL HSE-luciferase, MG132-induced, luminescence 8 h; hits give low values; activity change, negative = inhibition, % at 7.5 µM (by protocol); actives 0.77% (n = 300,000);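 active = more than half of replicate wells show activity change below -50%, luminescence cut by over half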;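 note: luciferase reports HSF-1 transcriptional activity via heat shock element; 0% = median of DMSO wells and -100% = zero luminescence signal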
T cruzi repl – T. cruzi replication inhibition | T. cruzi beta-gal in NIH3T3, luminescence, 90 h | inhibition, % (concentration not given with the values) | actives 1.4% (n = 300,000) | AID 1885;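 active = mean inhibition across valid replicates above about 55%, limit read from the data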;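 note: signal also drops with host cell toxicity which is not excluded here; 0% = plate median of DMSO wells and 100% = zero luminescence signal; higher percent means less beta-gal luminescence so fewer parasites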
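System: NIH/3T3 fibroblasts plus reporter T. cruzi. Medium: DMEM plus 2% FBS. Probe or stimulus: 5000 reporter trypomastigotes per well. Compound: single 50 nL compound addition per well in DMSO. Incubation: co-culture of at least 90 h after 3 h attachment. Detection: GalScreen β-gal luminescence, detergent lysis, 60 min. Evaluation: parasite load inhibition, %.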
697 NFkB inh – inhibitors of the PMA/ionomycin-induced NF-kB reporter in 697 B cells. 697 B-cell NF-kB luciferase reporter, 16 h. inhibition, % at 4 µM. actives 0.33% (n = 330,000). AID 435022; in the data active = inhibition above about 35%
Jurkat NFkB inh – lowers PMA/ionomycin-induced NF-kB signal in Jurkat cells; PMA/ionomycin-induced NF-kB luciferase reporter, luminescence; inhibition, % at 4 µM; actives 0.53% (n = 330,000); AID 435003; in the data active = inhibition above about 50%
HSF1 activator – increases HSF-1 driven luciferase reporter signal. AID 504408. actives 1.7% (n = 300,000). activation, % at 9 µM. NIH3T3-HGL HSF-1 luciferase reporter, MG132, 8 h; 100% = twice DMSO control signal;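 active = mean replicate activation of at least 50% with a set share of replicates each reaching 50%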;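 note: 0% = median of the neutral control wells and 100% = twice that signal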
GPR7 antag – blocks human GPR7 receptor signaling. GPR7-expressing cells, fluorescence antagonist assay. P48145. actives 1.1% (n = 290,000). inhibition, % at 4.4 µM. AID 1861; in the data active = inhibition above about 16%, passing the limit was not always enough;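 note: cells stimulated with the agonist NPW; 0% = agonist with vehicle and 100% = vehicle without agonist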
Target sequence (P48145 whole entry, looked up): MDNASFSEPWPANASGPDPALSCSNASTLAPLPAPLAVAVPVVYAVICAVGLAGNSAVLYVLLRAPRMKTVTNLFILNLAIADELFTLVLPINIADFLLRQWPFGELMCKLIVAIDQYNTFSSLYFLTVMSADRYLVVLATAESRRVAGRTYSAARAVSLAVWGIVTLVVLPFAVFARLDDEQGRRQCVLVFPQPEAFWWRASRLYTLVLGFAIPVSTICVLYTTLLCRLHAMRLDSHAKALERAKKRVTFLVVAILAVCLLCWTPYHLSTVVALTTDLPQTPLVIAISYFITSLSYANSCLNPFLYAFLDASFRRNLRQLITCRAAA
Jurkat NFkB conf – lowers PMA/ionomycin-induced NF-kB signal in Jurkat cells; actives 27% (n = 2,700); inhibition, % at 4 µM; shares compounds with Jurkat NFkB inh; Jurkat NF-kB luciferase, 16 h;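 active = inhibition reaching about 45% at 4 µM in either replicate, limit read from the data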;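 note: plate controls were PMA/ionomycin stimulated DMSO wells for no effect and unstimulated DMSO wells for full effect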
Numbers without * were called inactive; ? = inconclusive; / = no result given. An excerpt weighted towards active compounds, which were near 4.8% of everything screened.

SMILES | HSF1 inh | T cruzi repl | 697 NFkB inh | Jurkat NFkB inh | HSF1 activator | GPR7 antag | Jurkat NFkB conf
O=C(NCCOc1ccccc1F)c1cc([N+](=O)[O-])ccc1N1CCOCC1 | -3 | 1 | -8 | 57* | -11 | 13 | 30
Cc1nc2cc(NC(=O)Nc3cccc([N+](=O)[O-])c3)ccc2n1C | 27 | -7 | -216 | -166 | 54* | -2 | -118
COc1ccc(NC(=S)NN(C)C(=S)Nc2ccc(OC)cc2)cc1 | -2 | -59 | -49 | 65* | -12 | 13 | -2
COC(=O)c1cccc(NC(=O)NC(=O)c2ccccc2Cl)c1 | -12 | -2 | 3 | 62* | -23 | 4 | -7
COc1ccc(/C=C/C(=O)c2ccc([N+](=O)[O-])o2)cc1OC | 39 | 45 | -17 | 26 | ? | / | /
O=C(Oc1coc(CSc2ncccn2)cc1=O)c1cccs1 | -2 | 1 | -1 | -8 | -19 | -10 | /
CCN(CC)C(=O)[C@H]1C[C@H](CC(=O)NC(C)(C)C)C(=O)N2CCc3c([nH]c4ccc(Cl)cc34)[C@]12C | / | / | 10 | / | / | / | /
CN1C2=CC=CC=CC2=[N+](C)C12C([N+](=O)[O-])=CC(=[N+]([O-])[O-])C=C2[N+](=O)[O-] (stereo not given) | 0 | 40 | -80 | 73* | 2 | 2 | 19
N=c1c(S(=O)(=O)c2ccc(Cl)cc2)cc2c(=O)n3ccccc3nc2n1CCN1CCOCC1 | -3 | 3 | 3 | -5 | -5 | -6 | /
Cc1cccc(-c2noc(-c3ccc4c(c3)OCO4)n2)c1 | -21 | 0 | -200 | -187 | -29 | 2 | -99
Nc1nn2cc(-c3ccccc3)nc2c2ccccc12 | 30 | 37 | -182 | -190 | 58* | -6 | -84
COc1ccc(N=Nc2ccc(O)c3ncccc23)cc1 | -26 | 46 | -122 | 74* | -28 | -7 | -14
CCC(C)n1c(SCC(=O)NCCc2ccc(S(N)(=O)=O)cc2)nc2ccsc2c1=O (stereo not given) | -5 | 10 | 19 | 12 | -4 | -10 | /
Cc1csc(NS(=O)(=O)c2cccc([N+](=O)[O-])c2)n1 | -2 | -8 | -36 | -14 | -8 | -15 | /
COc1ccccc1NC(=O)CSCc1cc(=O)n2c(C)csc2n1 | 3 | 10 | -1 | 0 | 19 | -12 | /
COCCn1nnnc1C(c1ccc(OC)cc1OC)N1CCN(c2ccccc2)CC1 (stereo not given) | -4 | 3 | -16 | -8 | 1 | 4 | /
O=C(Cc1ccccc1[N+](=O)[O-])OCC(=O)c1ccccc1Br | / | / | -5 | -8 | / | / | /
NC(=O)CC(NC(=O)Cc1ccc(Br)cc1)c1ccc(NC2CCCC2)c([N+](=O)[O-])c1 (stereo not given) | 2 | -14 | 26 | 51* | -20 | / | 29
CSc1ccccc1NC(=O)COC(=O)Cn1cc(C(F)(F)F)ccc1=O | / | / | 4 | -12 | / | / | /
CC(=O)N1CCN(C(=O)c2cc3c(s2)CCC(C)C3)CC1 (stereo not given) | / | / | -7 | -17 | / | / | /
CCC(=NCCc1c(C)[nH]c2ccc(C)cc12)C1=C(O)CC(c2ccccc2)CC1=O (stereo not given) | -13 | 12 | -22 | 64* | -11 | -5 | 10
Cc1cccc(N2CCN(C(=O)c3ccc(CS(=O)(=O)c4ccccc4C)o3)CC2C)c1 (stereo not given) | -23 | 16 | 9 | 65* | -25 | 11 | 52*
CC(C)(C)OC(=O)NCc1ccc(NC(=O)c2nc[nH]c2C(=O)NCCNC(=O)c2[nH]cnc2C(=O)Nc2ccc(CNC(=O)OC(C)(C)C)cc2)cc1 | / | / | 15 | 62* | / | / | 35
COc1ccccc1-n1ccnc1SCC(=O)NCc1ccco1 | -2 | -5 | 17 | -1 | 5 | -3 | /
Nc1ccc2c(c1)C(=O)C(=O)c1ccccc1-2 | -95* | 38 | 5 | 84* | -95 | -11 | 24
SMILES | HSF1 inh | T cruzi repl | 697 NFkB inh | Jurkat NFkB inh | HSF1 activator | GPR7 antag | Jurkat NFkB conf
N#CC1=C(N)Oc2cc(N)ccc2C1c1cccc(F)c1 (stereo not given) | -6 | 4 | -38 | 47 | 0 | 12 | /
O=C(Nc1ccn(Cc2ccccc2F)n1)c1ccc(COc2ccc(Br)cc2)cc1 | 10 | -5 | -30 | 53* | 12 | -5 | 52*
Cc1cc(NC(=S)NC(=O)c2ccccc2)ccc1-c1cc2ccccc2oc1=O | -8 | -14 | -24 | 59* | -9 | -5 | 4
COc1ccc(CN2CCNC(=O)C2CC(=O)NC2CCCC2)c(C)c1C (stereo not given) | -4 | 5 | -13 | 8 | -4 | 6 | /
Cc1ccc(-n2cccc2C(=O)NS(=O)(=O)c2ccc(C)cc2)cc1 | -4 | 2 | 13 | 7 | 8 | -1 | /
Cc1csc2nc(COC(=O)c3ccc(Cl)c([N+](=O)[O-])c3)cc(=O)n12 | / | / | 24 | 53* | / | / | 26
Cn1cc(C(=O)N/N=C/c2c(O)ccc3ccccc23)ccc1=O | -2 | 37 | 14 | 59* | -7 | -3 | 76*
CC(=O)NCCc1nc2ccccc2n1CCOc1ccccc1 | 2 | -19 | 7 | 6 | -1 | -13 | /
CCN(CC)S(=O)(=O)c1cc(NC(=O)c2cccc(N3C(=O)CCC3=O)c2)ccc1Cl | -3 | -7 | 10 | 7 | -1 | / | /
COC(=O)c1ccc(N=Cc2c(C(F)(F)F)[nH][nH]c2=O)cc1 | -7 | 2 | 3 | -2 | -24 | 4 | /
CCN(CC)c1ccc(C(=O)NNC(=O)CCNC(=O)c2ccccc2)cc1 | / | / | -7 | -20 | / | / | /
O=C(Nc1nc(-c2cc(F)ccc2F)cs1)c1ccccn1 | 7 | -16 | -43 | -19 | -1 | 4 | /
O=C1CCC(=O)N1N1C(=O)C2C3c4ccccc4C(c4ccccc43)C2C1=O (stereo not given) | 3 | -15 | 4 | -6 | -2 | -15 | /
COc1cc(CC(=O)OCC(=O)c2ccc3c(c2)OCCO3)cc(OC)c1OC | -19 | 17 | 1 | 61* | -23 | 10 | 38
Cc1ccc(C(=O)Nc2cc3ccccc3oc2=O)cc1 | -72* | -64 | 1 | 79* | -75 | -9 | 77*
COc1ccc(-n2cc(-c3ccccc3)nc2SC)cc1 | 18 | 16 | -58 | -60 | 42 | 1 | /
Cc1ccc(S(=O)(=O)N2C[C@@H]3[C@H]4CC[C@H](C4)[C@@H]3[C@@H](C)[C@H]2c2ccco2)cc1 | / | / | 10 | / | / | / | /
CCOC(=O)c1c(NC(=O)CN2C(=O)NC3(CCC(C)CC3)C2=O)sc(C(=O)N(C)C)c1C (stereo not given) | -2 | 9 | 14 | 0 | -1 | / | /
Cc1ccc(Cl)cc1N1CCN(S(=O)(=O)c2cn(C)cn2)CC1 | 3 | 7 | -52 | 4 | 8 | 5 | /
O=C(COc1ccc(Br)cc1Br)NC(=O)NC1CCCC1 | -3 | 16 | -66 | -73 | 3 | 3 | /
O=C(COC(=O)c1ccccc1O)NCc1ccc2c(c1)OCO2 | / | / | -4 | -49 | / | / | /
CCOC(=O)N1CCN(Cc2nnc(-c3ccccc3C)o2)CC1 | 1 | -6 | 5 | 4 | 5 | -2 | /
CC(C)(C)c1ccc(C(=O)Nc2ccc([N+](=O)[O-])cn2)cc1 | 38 | 16 | -96 | -182 | 54* | -16 | -113
